Experimental data from ChEMBL document CHEMBL4024747, “Design, Synthesis, and Biological Activities of Vibsanin B Derivatives: A New Class of HSP90 C-Terminal Inhibitors” (J Med Chem, 2017).
Activity calls are given as the source filed them. No cut-off for these calls is given here.

Legend:
[1] = molecular target: Heat shock protein HSP 90-beta (Homo sapiens) (UniProt P08238); test: Binding affinity to human recombinant His-tagged HSP90beta-CTD expressed in Escherichia coli BL21(DE3) at 80 uM after 2 hrs in presence of 18-fluro vibsanin B by Western blot analysis
Chain of Heat shock protein HSP 90-beta (Homo sapiens) (P08238 whole entry, the tested form may be a part): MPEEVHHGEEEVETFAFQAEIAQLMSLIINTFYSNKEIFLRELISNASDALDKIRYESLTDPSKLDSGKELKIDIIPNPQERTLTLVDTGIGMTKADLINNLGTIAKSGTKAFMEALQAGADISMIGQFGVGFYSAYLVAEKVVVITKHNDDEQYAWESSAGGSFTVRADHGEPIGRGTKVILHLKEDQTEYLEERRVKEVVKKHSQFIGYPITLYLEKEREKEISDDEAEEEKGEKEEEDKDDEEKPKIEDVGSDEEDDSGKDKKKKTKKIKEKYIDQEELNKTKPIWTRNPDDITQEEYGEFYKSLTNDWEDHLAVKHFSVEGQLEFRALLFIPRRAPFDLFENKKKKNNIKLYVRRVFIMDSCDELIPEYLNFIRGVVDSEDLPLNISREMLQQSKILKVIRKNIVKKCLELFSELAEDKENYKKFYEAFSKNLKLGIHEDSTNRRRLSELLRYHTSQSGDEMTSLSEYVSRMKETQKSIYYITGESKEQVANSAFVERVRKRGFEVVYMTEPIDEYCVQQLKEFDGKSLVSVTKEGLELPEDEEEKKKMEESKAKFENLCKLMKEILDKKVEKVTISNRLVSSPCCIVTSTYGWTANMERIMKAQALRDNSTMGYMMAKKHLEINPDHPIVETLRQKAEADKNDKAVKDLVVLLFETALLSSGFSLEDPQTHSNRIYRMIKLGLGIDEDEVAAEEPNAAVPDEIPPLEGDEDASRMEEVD

[2] = molecular target: Heat shock protein HSP 90-beta (Homo sapiens) (UniProt P08238); test: Binding affinity to human FLAG-tagged HSP90beta middle domain expressed in human 293T cells at 30 uM by Western blot analysis; format: cell-based
In short: (§1)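 Flag-tagged full-length HSP90β and its NTD, MD and CTD constructs expressed by transfection in 293T cells; lysates incubated with 30 μM biotin-ViB, captured on streptavidin-agarose beads, bound protein detected by Western blot.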

[3] = molecular target: Heat shock protein HSP 90-beta (Homo sapiens) (UniProt P08238); test: Binding affinity to human recombinant His-tagged HSP90beta-CTD expressed in Escherichia coli BL21(DE3) at 80 uM after 2 hrs in presence of vibsanin B by Western blot analysis
[4] = molecular target: Heat shock protein HSP 90-beta (Homo sapiens) (UniProt P08238); test: Binding affinity to human FLAG-tagged HSP90beta N-terminal domain expressed in human 293T cells at 30 uM by Western blot analysis; format: cell-based; in short: as §1
[5] = molecular target: Heat shock protein HSP 90-beta (Homo sapiens) (UniProt P08238); test: Binding affinity to human recombinant His-tagged HSP90beta-CTD expressed in Escherichia coli BL21(DE3) at 80 uM after 2 hrs in presence of ViB-4-OH by Western blot analysis
[6] = molecular target: Heat shock protein HSP 90-beta (Homo sapiens) (UniProt P08238); test: Binding affinity to human FLAG-tagged HSP90beta C-terminal domain expressed in human 293T cells at 30 uM by Western blot analysis; format: cell-based; in short: as §1
[7] = molecular target: Heat shock protein HSP 90-beta (Homo sapiens) (UniProt P08238); test: Binding affinity to human recombinant His-tagged HSP90beta-CTD expressed in Escherichia coli BL21(DE3) at 80 uM after 2 hrs by Western blot analysis
Oryctolagus cuniculus = species: Oryctolagus cuniculus; test: Inhibition of HSP90 in rabbit reticulocyte lysate assessed as decrease in HSP90-dependant refolding of firefly luciferase at 10 uM after 30 mins by luciferase gene based assay
In short: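 Firefly luciferase heat-denatured at 41 °C for 10 min, then added with rabbit reticulocyte lysate to compounds at 10 μM. Renaturation at room temperature for 3 h; luciferin substrate added and luminescence read. Refolding expressed relative to DMSO; novobiocin at 500 μM as reference. Three independent experiments.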

SMMC-7721 = test: Antiproliferative activity against human SMMC7721 cells assessed as reduction in cell viability after 48 hrs by MTT assay; format: functional, cell-based; conditions: SMMC-7721, 48 h
SK-BR-3 = test: Antiproliferative activity against human SKBR3 cells assessed as reduction in cell viability after 48 hrs by MTT assay; format: functional, cell-based; conditions: SK-BR-3, 48 h
SW480 = test: Antiproliferative activity against human SW480 cells assessed as reduction in cell viability after 48 hrs by MTT assay; format: functional, cell-based; conditions: SW480, 48 h
[8] = molecular target: Luciferin 4-monooxygenase (Photinus pyralis) (UniProt P08659); test: Inhibition of firefly luciferase activity using luciferin substrate at 10 uM after 30 mins by luminescence assay
Chain of Luciferin 4-monooxygenase (Photinus pyralis) (P08659 whole entry): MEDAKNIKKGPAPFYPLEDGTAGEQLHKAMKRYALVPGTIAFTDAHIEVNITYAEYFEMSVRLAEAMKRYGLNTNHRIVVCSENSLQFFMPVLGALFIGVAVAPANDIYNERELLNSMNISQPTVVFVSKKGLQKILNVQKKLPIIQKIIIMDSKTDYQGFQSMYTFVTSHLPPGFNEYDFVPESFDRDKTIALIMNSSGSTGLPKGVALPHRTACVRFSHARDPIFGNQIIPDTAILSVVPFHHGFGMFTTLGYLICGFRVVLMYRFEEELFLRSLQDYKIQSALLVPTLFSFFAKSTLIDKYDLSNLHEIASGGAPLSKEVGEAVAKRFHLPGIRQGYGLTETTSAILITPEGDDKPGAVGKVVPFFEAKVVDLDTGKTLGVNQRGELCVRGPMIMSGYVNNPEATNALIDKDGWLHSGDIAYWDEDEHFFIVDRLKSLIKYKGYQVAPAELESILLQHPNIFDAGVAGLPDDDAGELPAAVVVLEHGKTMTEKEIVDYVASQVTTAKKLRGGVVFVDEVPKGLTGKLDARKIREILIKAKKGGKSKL

BEAS-2B = test: Cytotoxicity against human BEAS2B cells assessed as reduction in cell viability after 48 hrs by MTT assay; format: cell-based
HepG2 = test: Antiproliferative activity against human HepG2 cells assessed as reduction in cell viability after 48 hrs by MTT assay; format: functional, cell-based; conditions: HepG2, 48 h
BT-474 = test: Antiproliferative activity against human BT474 cells assessed as reduction in cell viability after 48 hrs by MTT assay; format: functional, cell-based; conditions: BT-474, 48 h
MCF7 = test: Antiproliferative activity against human MCF7 cells assessed as reduction in cell viability after 48 hrs by MTT assay; format: functional, cell-based; conditions: MCF7, 48 h
HeLa = test: Antiproliferative activity against human HeLa cells assessed as reduction in cell viability after 48 hrs by MTT assay; format: functional, cell-based
Danio rerio = species: Danio rerio; test: Toxicity in 3 days post fertilized zebrafish embryo assessed as changes in embryonic phenotypes at 4 to 16 uM after 12 hrs; conditions: in vivo
HL-60 = test: Antiproliferative activity against human HL60 cells assessed as reduction in cell viability after 48 hrs by MTT assay; format: functional, cell-based; conditions: HL-60, 48 h
Huh-7 = test: Antiproliferative activity against human HuH7 cells assessed as reduction in cell viability after 48 hrs by MTT assay; format: functional, cell-based; conditions: Huh-7, 48 h
MDA-MB-468 = test: Antiproliferative activity against human MDA-MB-468 cells assessed as reduction in cell viability after 48 hrs by MTT assay; format: functional, cell-based; conditions: MDA-MB-468, 48 h
AGS = test: Antiproliferative activity against human AGS cells assessed as reduction in cell viability after 48 hrs by MTT assay; format: functional, cell-based
A549 = test: Antiproliferative activity against human A549 cells assessed as reduction in cell viability after 48 hrs by MTT assay; format: functional, cell-based; conditions: A549, 48 h
[9] = Half life of compound in toluene at 60 degreeC by HPLC analysis; format: physicochemical
In short: (§2)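 Thermostability in toluene at 110 °C or 60 °C followed by HPLC; half-life estimated.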

[10] = molecular target: Heat shock protein HSP 90-beta (Homo sapiens) (UniProt P08238); test: Inhibition of FITC-geldanamycin binding to human FLAG-tagged HSP90beta N-terminal domain
[11] = molecular target: Heat shock protein HSP 90-alpha (Homo sapiens) (UniProt P07900); test: Inhibition of FITC-geldanamycin binding to human FLAG-tagged HSP90alpha N-terminal domain
[12] = Half life of compound in toluene at 110 degreeC by HPLC analysis; format: physicochemical; in short: as §2
[13] = Drug degradation in pH 7.4 PBS at 37 degreeC after 12 hrs by HPLC analysis relative to control
In short: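 Solution stability determined by HPLC after incubation in PBS pH 7.4 at 37 °C for 12 h.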

[14] = Stability of compound in boiling ethyl alcohol by HPLC analysis; format: physicochemical
[15] = Drug metabolism in deionized water assessed as compound decomposition at 100 degreeC after 10 mins by HPLC analysis relative to control; format: physicochemical; conditions: read-out: Drug metabolism
In short: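 Thermostability determined by HPLC after heating in deionized water at 100 °C for 10 min; decomposition recorded in percent.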

Row | inhibition (Oryctolagus cuniculus) | IC50 (SMMC-7721) [nM] | IC50 (SK-BR-3) [nM] | IC50 (SW480) [nM] | inhibition [8] | IC50 (HepG2) [nM] | IC50 (BT-474) [nM] | IC50 (MCF7) [nM] | IC50 (HeLa) [nM] | IC50 (HL-60) [nM] | IC50 (AGS) [nM] | IC50 (A549) [nM] | SMILES | Activity (Danio rerio) | further results
1 |  |  |  |  |  |  |  |  |  |  |  |  | CC(C)=CCC[C@]1(C)/C=C/[C@@H](OC(=O)C=C(C)C)[C@](C)(O)/C=C/C(=O)/C(COC(=O)CNCc2cn(CCOCCOCCOC(=O)CCCC[C@@H]3SC[C@@H]4NC(=O)N[C@@H]43)nn2)=C\C1 |  | Activity [1]: inactive; Activity [2]: Active; Activity [3]: inactive; Activity [4]: inactive; Activity [5]: Active; Activity [6]: Active; Activity [7]: Active
2 | Active | 140 to 620 | 330 | 140 to 620 | inactive | 860 | 940 | 240 | 880 | 140 to 620 | 740 | 140 to 620 | CC(C)=CCC[C@]1(C)/C=C/[C@@H](OC(=O)C=C(C)C)[C@](C)(O)/C=C/C(=O)/C(CF)=C\C1 | Toxic | IC50 (BEAS-2B): 770 nM; IC50 (Huh-7): 540 nM; IC50 (MDA-MB-468): 310 nM
3 | Active | 3250 | 9190 | 2650 | inactive | 19100 | 4550 | 2850 | 2480 | 2640 | 9680 | 3460 | CC(C)=CCC[C@]1(C)/C=C/[C@@H](OC(=O)C=C(C)C)[C@](C)(O)/C=C/C(=O)/C(CO)=C\C1 [VIBSANIN B] | Toxic | half-life [9]: 9 min; inhibition [10]: inactive; inhibition [11]: inactive; half-life [12]: 5 min; Drug degradation [13]: 4.92%; Stability [14]: Stable; degraded at 10 min [15]: 2.8%
